The full list was thinned out, with hits kept by preference.
PGC1a acetyl up = compounds raising PGC1a acetylation signal, primary screen, PGC1a modulator project, cell-based, U2OS, AlphaScreen, signal-increasing mode; overnight; activation, % at 15.6 µM; 350,000 tested, 0.21% active; AID 651723, 2012;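 active means every replicate reaching activation of at least 50%, whatever the mean replicate activation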;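 further: hits raise the AlphaScreen acetylation signal above neutral controls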
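System: flag-PGC1a/GCN5 U2OS cells / Input: 7000 cells/well / Compound: single test concentration per compound / Incubation: overnight compound treatment, 37 °C / Technique: AlphaScreen on lysates with anti-acetyl-lysine antibody, acceptor and donor beads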
Numbers without * were called inactive.

SMILES | PGC1a acetyl up
O=C(c1ccc([N+](=O)[O-])s1)N1CCc2ccccc2C1 | -46.8
COc1ccc2nc(NCc3cccnc3)sc2c1 | -56.0
C#CC(=O)N(c1ccc(OC)cc1OC)C(C(=O)NC1CCCC1)c1cccs1 (stereo not drawn) | -94.5
CC(c1ccccc1)N1CCN(C(=O)CCl)CC1 (stereo not drawn) | -47.8
COc1cc(C(C)=O)ccc1OCC(O)CN1CCN(c2ccc(C)c(C)c2)CC1 (stereo not drawn) | -40.0
O=[N+]([O-])c1nn(-c2ccc(Cl)cc2)n(O)c1=NCc1ccncc1 | -45.7
CCN1CCN(c2cc(C)c3cc(NC(=O)c4ccc(Br)o4)ccc3n2)CC1 | 52.9*
Cc1cc2oc(=O)cc(CN3CCC(C)CC3)c2cc1C | -41.9
O=C1NC2(CCC3(CC2)OCCO3)NN1c1ccccc1 | -51.0
CN(Cc1ccccc1)S(=O)(=O)c1ccc(S(=O)(=O)N(Cc2ccc(F)cc2)C2CCCC2)cc1 | -44.0
CC1CC(C)CN(S(=O)(=O)c2ccc(C(=O)NCCCn3ccnc3)cc2)C1 (stereo not drawn) | 579.5*
Cc1c(/C(O)=C2\C(=O)C(=O)N(CCCN(C)C)C2c2ccccc2)cnn1-c1ccccc1 (stereo not drawn) | -81.6
C=CCn1c(C)cc(C(=O)Cn2ncc(Cl)c(Cl)c2=O)c1C | -41.1
CCCOc1ccc2c(c1)C(=NN=C(N)N)c1cc(OCCC)ccc1-2 | 75.4*
CCC(=O)NC(c1cccs1)c1ccc2cccnc2c1O (stereo not drawn) | -47.4
Cc1ccc(-c2n[nH]c(=S)n2/N=C/c2cccn2C)cc1 | -50.0
Cc1ccccc1S(=O)(=O)NCC[C@@H]1CC[C@H](NC(=O)C2CCOCC2)[C@@H](CO)O1 | -44.9
CC(C)c1ccc(-c2nnn(CC(=O)N3CCCCC3)n2)cc1 | -40.1
Cc1cc(=O)oc2cc(OCC(=O)OCC(=O)Nc3ccccc3F)ccc12 | -44.8
CCOc1ccc(Nc2nc(NCc3ccco3)nc(N)c2[N+](=O)[O-])cc1 | -72.4
COc1ccc(CC2=CC(=O)c3ccccc3C2=O)cc1 | 128.3*
O=C(Nc1ccccc1)c1nnsc1S(=O)c1ccc(Cl)cc1 (stereo not drawn) | 124.6*
Cc1cc(N)c2cc(NC(=O)/C=C/c3ccccc3Cl)ccc2n1 | -80.4
Cc1ccc2[nH]c3ccccc3c(=O)c2c1 | 68.0*
C=CCSc1nccc(-c2cc(Cl)sc2Cl)n1 | 50.6*
SMILES | PGC1a acetyl up
COc1ccc(/C=N/Nc2nncn2N)cc1Br | -68.6
Cc1ccccc1S(=O)(=O)NCC[C@@H]1CC[C@@H](NC(=O)C2CCOCC2)[C@H](CO)O1 | -58.1
O=C(NCCN1CCOCC1)c1ccc(=O)oc1 | 52.4*
NS(=O)(=O)c1ccc(CCNC(=O)c2ccc3nc4ccc(Cl)cc4c(=O)n3c2)cc1 | 85.3*
C=CCNC(=O)c1ccc(CN2CCC(Cc3ccccc3)CC2)cc1 | -47.6
Cn1nc(-c2ccccc2F)c2cc(C(=O)N3CCN(C(=O)c4ccco4)CC3)sc21 | 81.9*
CCCOc1cccc(C(=O)Nc2cc(NC(=O)c3ccco3)ccc2OC)c1 | 61.2*
Cc1ccccc1C(=O)Nc1ccc(C(=O)O)cc1NC(=O)c1ccccc1C | -41.4
Cc1noc(C)c1CSc1nnc(-c2cccnc2)n1C1CCCCC1C (stereo not drawn) | -49.1
CCN(CC)c1ccc(NC(=O)c2ccc(NC(=O)C3CCCO3)cc2)c(C)c1 (stereo not drawn) | 53.5*
C[C@H](CO)N1C[C@H](C)[C@H](CN(C)S(=O)(=O)c2ccc(F)cc2)Oc2ccc(NS(=O)(=O)c3cn(C)cn3)cc2C1=O | -51.2
O=C(NCc1cccnc1)c1ccc(NC(=O)c2cccc([N+](=O)[O-])c2)cc1 | 170.7*
CNc1ccc2ncc(-c3ccc(OC)c(OC)c3)n2n1 | -58.3
CC[C@H](C)[C@@H]1OC(=O)[C@@H](C)[C@@H](CC)NC(=O)[C@H](C)N(C)C(=O)C(C)(C)C(=O)C(C)NC(=O)[C@H](Cc2ccccc2)N(C)C(=O)[C@H](C(C)C)N(C)C(=O)CNC(=O)[C@H](CC(C)C)N(C)C(=O)CNC1=O (stereo partly drawn) | -76.1
Cc1ccc(NC2=C/C(=N\S(=O)(=O)c3cccs3)c3ccccc3C2=O)c(C)c1 | -92.9
C[C@H](CO)N1C[C@H](C)[C@@H](CN(C)Cc2ccc(C(F)(F)F)cc2)Oc2ccc(NS(=O)(=O)c3ccc(F)cc3)cc2C1=O | -103.3
CC(=O)Nc1cccc(-c2ccnc3c2CC(C)(C(=O)Nc2ccc(C(C)C)cc2)O3)c1 (stereo not drawn) | 69.6*
COc1ccc(OCC(=O)NNC(=O)c2c(-c3ccccc3Cl)noc2C)cc1 | -61.7
O=C(O)C1CCCN1S(=O)(=O)c1cc(Cl)ccc1Cl (stereo not drawn) | -42.5
CS(=O)(=O)c1ncc(Cl)c(C(=O)Nc2ccc(N3CCOCC3)cc2)n1 | 80.9*
Cn1nc([N+](=O)[O-])nc1S(C)(=O)=O | 95.0*
O=C(O)CCC(NC(=S)Nc1ccccc1)C(=O)O (stereo not drawn) | -73.1
COc1ccc(-n2c(=O)c3c4c(sc3n3c(=S)[nH]nc23)CCC4)cc1 | 234.3*
COc1ccc(C(=O)C(CN2CCCC2)c2ccccc2)cc1 (stereo not drawn) | 166.8*
Cc1cccc(Oc2nccc(C(F)(F)F)c2C(=O)Nc2ccc(F)cc2F)c1 | -84.9
SMILES | PGC1a acetyl up
CC(C)(C)NS(=O)(=O)c1ccc(CCC(=O)N2CCOCC2)cc1 | -45.8
O=C(Cc1ccccc1)N1CCN(c2ccc([N+](=O)[O-])cc2)CC1 | 117.6*
COc1ccc(/C=N/Nc2nc3ccccc3[nH]2)c(OC)c1OC | -50.3
CC(c1ccccc1)C1CC(=O)N(c2ccc([N+](=O)[O-])cc2)C1=O (stereo not drawn) | -40.9
CCNC(=S)NNC(=O)c1csc2ccccc12 | -58.6
O=c1c(Cl)c(Cl)cnn1Cc1nnc(-c2ccc(Cl)cc2)o1 | 72.9*
C=CCC1NS(=O)(=O)OC(CCc2ccccc2)C1O (stereo not drawn) | 103.8*
CC1C(=O)NN=C1C(=O)N/N=C\C(Br)=C\c1ccccc1 (stereo not drawn) | 404.2*
Cc1[nH]c2ccccc2c1/C=N/Nc1nc2ccccc2[nH]1 | 79.5*
O=C(/C=C/c1cccs1)c1ccc(NC(=O)c2cccc(Br)c2)cc1 | -47.6
CC(C)[C@H]1COCCS(=O)(=O)N1Cc1ccccc1F | -49.7
COc1ccc(NCc2nnc(SCC(=O)Nc3cc(C)cc(C)c3)o2)cc1 | -51.9
CCN(CCNc1ccc(Cl)cc1[N+](=O)[O-])C(=O)c1cc([N+](=O)[O-])c(N(C)C)cc1OC | -51.5
COc1cc(OC)cc(C(=O)N[C@H](C(=O)OCC(=O)NC(=O)NC(C)(C)C)C(C)C)c1 | -43.5
CCCCCCCCCSc1n[nH]c(N)n1 | -25.4
CNC[C@H]1Oc2ccc(NC(=O)CCN3CCOCC3)cc2C(=O)N([C@H](C)CO)C[C@H]1C | -42.2
COc1ccc(/C=C/c2cc(-c3ccc(C)cc3)o[n+]2C)cc1 | 120.8*
COC(=O)Nc1ccc(S(=O)(=O)N(CCO)CC(F)(F)C(F)F)cc1 | 62.0*
Nc1nc(SCC(=O)Nc2ccccc2Sc2ccc(Cl)cc2)n[nH]1 | 89.2*
COc1ccc(Cl)cc1NC(=O)NCC1CCN(C(=O)OC(C)(C)C)CC1 | -50.0
C[C@H]1CN([C@@H](C)CO)S(=O)(=O)c2ccc(C#CC3CCCCC3)cc2O[C@@H]1CN(C)Cc1cccnc1 | -63.9
Cc1cc(-c2ccc(Cl)cc2)n2ncnc2n1 | -48.2
N=c1sccn1CC(=O)Nc1ccccc1Sc1ccccc1 | -72.9

Screening results (PubChem)
